Experimental findings from ChEMBL document CHEMBL4428035, “Urea derivates of ursolic, oleanolic and maslinic acid induce apoptosis and are selective cytotoxic for several human tumor cell lines” (Eur J Med Chem, 2016) are described below.

In general, EC50 refers to the midpoint of the concentration-response curve.

The subject of series [1] is A2780. Put plainly: Induction of apoptosis in human A2780 cells assessed as necrotic cells at 10 uM after 24 hrs by Annexin V/propidium iodide staining based flow cytometry relative to control. In kind it is functional. In outline: (§1)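 Annexin V/propidium iodide staining of A2780 cells exposed to 10 µM compound for 24 h and 48 h, read by flow cytometry. Viable, apoptotic, necrotic and secondary-necrotic fractions were reported as relative changes versus untreated control (%).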
For orientation: A flow cytometer gives signals particle by particle.

For series [2], the system named is A2780. Briefly: Cell cycle arrest in human A2780 cells assessed as increase in subG1 phase at 10 uM after 48 hrs by FACS analysis. In kind it is functional, cell-based. In outline:
(§2)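 Living A2780 cells treated with 10 µM test agent for 24 h and 48 h, then examined for cell-cycle distribution by FACS. Phase populations (Sub-G1, G1/G0, S, G2/M) were quantified by model fitting and expressed as arithmetic means of the population distribution (%).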

The test system of a further series is NIH3T3. Put plainly: Cytotoxicity against mouse NIH/3T3 cells assessed as reduction in cell proliferation after 96 hrs by sulforhodamine B assay. The following applies: NIH3T3, 96 h. In kind it is ADME, cell-based. For orientation: In SRB staining, fixed cells bind dye roughly in proportion to their protein.
Series [3] deals with A2780. Put plainly: Cell cycle arrest in human A2780 cells assessed as decrease in S phase at 10 uM after 48 hrs by FACS analysis. In kind it is functional, cell-based. In outline:
as §2

Another series relates to MCF7. Briefly: Cytotoxicity against human MCF7 cells assessed as reduction in cell proliferation after 96 hrs by sulforhodamine B assay. The settings on record: MCF7, 96 h. In kind it is functional, cell-based.
Series [4] concerns A2780. Briefly: Cell cycle arrest in human A2780 cells assessed as increase in S phase at 10 uM after 24 hrs by FACS analysis. In kind it is functional, cell-based. In outline: as §2
The test system of a further series is SW-1736. Briefly: Cytotoxicity against human SW1736 cells assessed as reduction in cell proliferation after 96 hrs by sulforhodamine B assay. In kind it is functional, cell-based. The following applies: SW-1736, 96 h.
The subject of a further series is 518A2. Briefly: Cytotoxicity against human 518A2 cells assessed as reduction in cell proliferation after 96 hrs by sulforhodamine B assay. The following applies: 518A2, 96 h. In kind it is functional, cell-based.
Series [5] deals with A2780. Briefly: Cell cycle arrest in human A2780 cells assessed as decrease in G1/G0 phase at 10 uM after 48 hrs by FACS analysis. In kind it is functional, cell-based. In outline: as §2
The test system of the next series is A549. Put plainly: Cytotoxicity against human A549 cells assessed as reduction in cell proliferation after 96 hrs by sulforhodamine B assay. The settings on record: A549, 96 h. In kind it is functional, cell-based.
Series [6] concerns A2780. Put plainly: Cell cycle arrest in human A2780 cells assessed as decrease in G2/M phase at 10 uM after 24 hrs by FACS analysis. In kind it is functional, cell-based. In outline:
as §2

Series [7] relates to A2780. Briefly: Cell cycle arrest in human A2780 cells assessed as decrease in G1/G0 phase at 10 uM after 24 hrs by FACS analysis. In kind it is functional, cell-based. In outline:
as §2

Series [8] concerns A2780. Put plainly: Induction of apoptosis in human A2780 cells assessed as caspase-3 activation up to 72 hrs by flow cytometry. In kind it is functional, cell-based. In outline: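 Caspase activation in A2780 cells was measured by flow cytometry after 24, 48 and 72 h of treatment.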
Series [9] has as its system A2780. Put plainly: Cytotoxicity against human A2780 cells assessed as reduction in cell proliferation after 96 hrs by sulforhodamine B assay. In kind it is functional, cell-based. The following applies: A2780, 96 h.
Series [10] deals with A2780. Put plainly: Induction of apoptosis in human A2780 cells assessed as viable cells at 10 uM after 24 hrs by Annexin V/propidium iodide staining based flow cytometry relative to control. In kind it is functional. The settings on record: A2780, 24 h, read-out: Activity. In short, it runs like this:
as §1

The test system of series [11] is A2780. Put plainly: Induction of apoptosis in human A2780 cells assessed as secondary necrotic cells at 10 uM after 24 hrs by Annexin V/propidium iodide staining based flow cytometry relative to control. In kind it is functional. In outline:
as §1

The subject of series [12] is A2780. Put plainly: Induction of apoptosis in human A2780 cells assessed as apoptotic cells at 10 uM after 24 hrs by Annexin V/propidium iodide staining based flow cytometry relative to control. In kind it is functional. In short, it runs like this: as §1
The next series relates to HT-29. Put plainly: Cytotoxicity against human HT-29 cells assessed as reduction in cell proliferation after 96 hrs by sulforhodamine B assay. In kind it is functional, cell-based. The settings on record: HT-29, 96 h.
Series [13] can be described thus: Selectivity index, ratio of EC50 for mouse NIH/3T3 cells to EC50 for human 518A2 cells.
A short description of series [14]: Selectivity index, ratio of EC50 for mouse NIH/3T3 cells to EC50 for human A2780 cells. The following applies: NIH/3T3 cells versus A2780 cells.
Series [15] is described as follows: Selectivity index, ratio of EC50 for mouse NIH/3T3 cells to EC50 for human A549 cells. The following applies: NIH/3T3 cells versus A549 cells.
A short description of series [16]: Selectivity index, ratio of EC50 for mouse NIH/3T3 cells to EC50 for human MCF7 cells. The settings on record: NIH/3T3 cells versus MCF7 cells.
A short description of series [17]: Selectivity index, ratio of EC50 for mouse NIH/3T3 cells to EC50 for human HT-29 cells. The following applies: NIH/3T3 cells versus HT-29 cells.
The nature of series [18]: Selectivity index, ratio of EC50 for mouse NIH/3T3 cells to EC50 for human FADU cells.
The nature of series [19]: Selectivity index, ratio of EC50 for mouse NIH/3T3 cells to EC50 for human SW1736 cells.

Molecules are shown by their SMILES. Active and inactive are the calls of the source. The rule behind the calls is not given here.

Consider `CC(=O)O[C@H]1C[C@]2(C)[C@H]3CC=C4[C@@H]5CC(C)(C)CC[C@]5(NC(=O)Nc5ccccc5)CC[C@@]4(C)[C@]3(C)CC[C@H]2C(C)(C)[C@H]1OC(C)=O`, for which the Activity in the series with A2780 [1] is reported as -1%; in the series with A2780 [11] it was 11%; in the series with A2780 [12], 33%. Besides, the result in the series on A2780 [2], with A2780 [3], with A2780 [4], in the series on A2780 [5], with A2780 [6] and in the series with A2780 [7] was Active. Moreover, the EC50 in the series with NIH3T3 was more than 120 µM; in the series with MCF7, 2.8 µM; with SW-1736 it was 2.8 µM; in the series on 518A2, 1.2 µM; in the series with A549 it was 4.4 µM; with A2780 [9] it was 0.9 µM. For the same compound, the EC50 with HT-29 stood at 2.3 µM. In the series on A2780 [8], the result was inactive. Also, the change in viable cells vs control (%) at 10 µM in the series with A2780 [10] is -43%.

Regarding `COCCO[C@@H]1C[C@]2(C)[C@H]3CC=C4[C@@H]5CC(C)(C)CC[C@]5(C(=O)NCc5ccccc5)CC[C@@]4(C)[C@]3(C)CC[C@H]2C(C)(C)[C@H]1OCCOC`, the “Ratio EC50” value in series [13], in series [18] and in series [19] was 5 in each case. The EC50 worked out at 15.5 µM with NIH3T3; 6.8 µM in the series on MCF7; 4.6 µM with SW-1736; 3.5 µM in the series on 518A2; 4.9 µM in the series on A549; 2.7 µM in the series on A2780 [9]. Moreover, in the series on HT-29, the EC50 was found to be 4.9 µM. The selectivity ratio in series [14], in series [15], in series [16] and in series [17] was 5 each time.
